ChEMBL document CHEMBL3286295, “Discovery of HDAC inhibitors with potent activity against multiple malaria parasite life cycle stages” (Eur J Med Chem, 2014)
The source made the active and inactive calls. The calls are words filed in the database; no cut-off is given here.

Assays:
[1] = tested on: Plasmodium falciparum; assay: Antimalarial activity against asexual blood stage of Plasmodium falciparum 3D7 infected in human serum assessed as [3H]hypoxanthine incorporation incubated for 48 hrs prior to 3H]hypoxanthine addition measured after 24 hrs by liquid scintillation counting analysis; format: functional, organism-based; conditions: 3D7, Serum
Procedure, shortened: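 Synchronous ring-stage parasites (0.25% parasitaemia, 2.5% haematocrit) in RPMI 1640 with 10% heat-inactivated human serum, exposed to serially diluted compound for 48 h at 37°C. [3H]-hypoxanthine (0.5 μCi/well) then added for a further 24 h and counted by liquid scintillation. Inhibition is relative to 0.5% DMSO controls. IC50 by log-linear interpolation, mean (±SD) of three independent experiments, each in triplicate wells.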

[2] = tested on: HepG2; assay: Cytotoxicity against human HepG2 cells after 48 hrs; format: ADME, cell-based; conditions: HepG2, 48 h
[3] = Selectivity index, ratio of IC50 for human HepG2 cells to IC50 for asexual blood stage of Plasmodium falciparum 3D7
[4] = tested on: Plasmodium falciparum 3D7; assay: Inhibition of HDAC in Plasmodium falciparum 3D7 trophozoites assessed as histone H4 hyperacetylation level at 500 nM after 3 hrs by Western blotting analysis relative to control
Procedure, shortened: (§1)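 Synchronous trophozoite-stage 3D7 parasites incubated 3 h with 500 nM compound or 0.05% DMSO vehicle. Vehicle samples taken at 0 and 3 h. Saponin lysis and PBS washing, then 15% SDS-PAGE and immunoblotting. Anti-RAP2 monoclonal used as loading control; infrared fluorescent secondary detection.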

[5] = tested on: Plasmodium falciparum; assay: Inhibition of histone deacetylase in Plasmodium falciparum nuclear lysates at 1 uM by fluorescence assay
Procedure, shortened: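 Nuclear protein lysates prepared from trophozoite-stage P. falciparum with a nuclear extraction kit, tested at 1 μM compound in a fluorometric HDAC assay kit. Percent inhibition vs controls, mean (±SD) of two independent assays, each in duplicate.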

[6] = tested on: Plasmodium falciparum; assay: Inhibition of Plasmodium falciparum recombinant histone deacetylase1 using HDAC substrate 3 as substrate at 1 uM by fluorescence assay
Procedure, shortened: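 Recombinant PfHDAC1 tested at 1 μM compound in a fluorometric HDAC assay kit with Fluorogenic HDAC substrate 3. Percent inhibition vs controls, mean (±SD) of two independent assays, each in duplicate.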

[7] = tested on: Plasmodium berghei; assay: Antimalarial activity against exo-erythrocytic form of Plasmodium berghei infected in human HepG2 cells after 48 hrs; format: functional, organism-based; conditions: HepG2, 48 h
Procedure, shortened: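 HepG2-A16-CD81EGFP cells seeded 20–26 h before infection and given compound 18 h before infection (0.5% final DMSO). Infected with 1×10^3 luciferase-expressing P. berghei sporozoites per well, spun 3 min at 330xg, 37°C, then incubated 48 h at 37°C in 5% CO2. Read by luminescence. IC50 by four-parameter variable-slope nonlinear regression.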

[8] = Selectivity index, ratio of IC50 for human HepG2 cells to IC50 for exo-erythrocytic form of Plasmodium berghei
[9] = tested on: Plasmodium falciparum; assay: Antimalarial activity against late stage gametocyte stage of Plasmodium falciparum NF54 after 72 hrs; format: functional, organism-based; conditions: NF54, 72 h
Procedure, shortened: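 Stage IV gametocytes of NF54-pfs16-GFP, magnetically isolated day 8 post induction, 33,000 per well. Incubated 72 h with compound under 5% CO2/5% O2/80% N2, then overnight with Mitotracker Red CM-H2XRos (0.07 ug/ml). IC50 by sigmoidal variable-slope fit, mean ±SD, two experiments in duplicate.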

[10] = tested on: Plasmodium falciparum 3D7; assay: Inhibition of HDAC in Plasmodium falciparum 3D7 trophozoites assessed as histone H3 hyperacetylation level at 500 nM after 3 hrs by Western blotting analysis relative to control; procedure, shortened: as §1
[11] = Selectivity index, ratio of IC50 for human HepG2 cells to IC50 for late stage gametocyte stage of Plasmodium falciparum NF54; format: toxicity, cell-based; conditions: read-out: Ratio IC50
[12] = tested on: Plasmodium falciparum; assay: Antimalarial activity against Plasmodium falciparum infected in human erythrocytes after 72 hrs; format: functional, organism-based
[13] = Cytotoxicity against human mammalian cells after 72 to 96 hrs by MTT assay; format: cell-based
[14] = Selectivity index, ratio of IC50 for human mammalian cells to IC50 for Plasmodium falciparum; format: toxicity; conditions: mammalian cells (cell line not named), read-out: Ratio IC50
Procedure, shortened: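 Ratio of HepG2 IC50 to P. falciparum 3D7 IC50. HepG2 toxicity assay: uninfected HepG2-A16-CD81EGFP cells treated as in the liver-stage assay, with medium instead of sporozoites, for 48 h. ATP measured by luminescence vs DMSO-treated cells. IC50 by four-parameter regression.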

[15] = tested on: Plasmodium berghei; assay: microbe, parasite or virus in culture; format: functional, organism-based; conditions: HepG2
[16] = Cytotoxicity against erythrocytes (unknown origin); format: cell-based; conditions: Erythrocyte
[17] = tested on: RAW; assay: Cytotoxicity against mouse RAW cells by MTT assay; format: cell-based
[18] = Selectivity index, ratio of IC50 for mouse RAW cells to IC50 for Plasmodium falciparum; format: toxicity, cell-based; conditions: read-out: Ratio IC50

SMILES	IC50 [1] [nM]	IC50 [2] [nM]	selectivity ratio [3]	inhibition [4]	inhibition [5] [%]	inhibition [6] [%]	IC50 [7] [nM]	selectivity ratio [8]	IC50 [9] [nM]	inhibition [10]	further results
CC(C)(C)c1ccc(C(=O)NOCCCCCC(=O)NO)cc1	90	12500	139	Active	48.3	68.6	1870	7	> 120000	Active	–
O=C1C(O)=C([C@H]2CC[C@H](c3ccc(Cl)cc3)CC2)C(=O)c2ccccc21 [ATOVAQUONE]	–	–	–	–	–	–	0.16	> 64100	–	–	–
CCCOc1cccc(C(=O)NOCCCCCC(=O)NO)c1	240	7040	29	–	–	–	450	16	–	–	–
O=C(CCCCCONC(=O)c1ccco1)NO	620	8030	13	–	–	–	1130	7	1000	–	–
Cc1ccc(C(=O)NOCCCCCC(=O)NO)cc1	220	12100	55	–	–	–	1140	11	–	–	–
O=C(CCCCCONC(=O)c1ccc(-c2ccccc2)cc1)NO	160	10200	64	Active	89.3	64.2	1830	6	500	Active	selectivity ratio [11]: 20
CCCCc1nc2cc(/C=C/C(=O)NO)ccc2n1CCN(CC)CC [PRACINOSTAT]	–	–	–	–	–	–	–	–	–	–	IC50 [12]: 80 nM; IC50 [13]: > 800 nM; selectivity ratio [14]: > 4; IC50 [15]: 150 nM
CCCCCOc1ccc(C(=O)NOCCCCCC(=O)NO)cc1	210	> 50000	> 238	–	–	–	5140	> 10	–	–	–
CCCOc1ccccc1C(=O)NOCCCCCC(=O)NO	240	8120	34	–	–	–	480	17	–	–	–
CC(C)Oc1ccc(C(=O)NOCCCCCC(=O)NO)cc1	150	9760	65	Active	9.3	62.4	1360	7	–	Active	–
CCCCc1ccc(C(=O)NOCCCCCC(=O)NO)cc1	260	10800	41	–	–	–	1790	6	5300	–	–
Cc1ccccc1C(=O)NOCCCCCC(=O)NO	1120	12700	11	–	–	–	2540	5	–	–	–
CC(C)c1ccc(C(=O)NOCCCCCC(=O)NO)cc1	120	8760	73	Active	72.9	67.2	1340	7	–	Active	–
O=C(CCCCCCC(=O)Nc1ccccc1)NO [VORINOSTAT]	–	–	–	–	–	–	–	–	–	–	IC50 [16]: > 2200 nM
CCCOc1ccc(C(=O)NOCCCCCC(=O)NO)cc1	210	16900	80	–	–	–	5290	3	–	–	–
Cc1ccc(C(=O)NOCCCCCC(=O)NO)cc1C	120	3240	27	Active	93.3	82.6	310	10	250	Active	selectivity ratio [11]: 13
CCCCCCOc1ccc(C(=O)NOCCCCCC(=O)NO)cc1	350	> 50000	> 143	–	–	–	7910	> 6	–	–	–
CC(/C=C/C(=O)NO)=C\[C@@H](C)C(=O)c1ccc(N(C)C)cc1 [TRICHOSTATIN]	–	–	–	Active	78.1	93.3	–	–	–	Active	IC50 [16]: 200 nM
Cc1cccc(C(=O)NOCCCCCC(=O)NO)c1	190	4690	25	Active	73.9	75.5	660	7	430	Active	selectivity ratio [11]: 11
CCCCOc1ccc(C(=O)NOCCCCCC(=O)NO)cc1	170	> 50000	> 294	Active	50.3	72.1	2140	> 23	–	Active	–
O=C(CCCCCONC(=O)c1ccccc1F)NO	730	9100	12	–	–	–	1250	7	> 120000	–	–
CCN(CC)CCCC(C)Nc1ccnc2cc(Cl)ccc12 (stereo not drawn) [CHLOROQUINE]	–	> 10000	–	–	–	–	> 10000	–	–	–	–
CCOc1ccc(C(=O)NOCCCCCC(=O)NO)cc1	230	7680	33	–	–	–	1370	6	–	–	–
O=C(CCCCCONC(=O)c1ccc(C(F)(F)F)cc1)NO	260	13000	50	–	–	–	1900	7	–	–	–
Cc1cc(C)cc(C(=O)NOCCCCCC(=O)NO)c1	100	1260	13	Active	58.6	73.8	160	8	330	Active	selectivity ratio [11]: 4
O=C(CCCCCONC(=O)c1ccc(F)cc1)NO	580	10300	18	–	–	–	2310	4	2000	–	–
O=C(/C=C/c1ccccc1)N[C@@H](CCCCCC(=O)NO)C(=O)Nc1cccc2cccnc12	–	–	–	–	–	–	–	–	–	–	IC50 [16]: 1240 nM
Nc1cccc(-c2csc(NC(=O)CCCCCCC(=O)NO)n2)c1	–	–	–	–	–	–	–	–	–	–	IC50 [17]: 600 nM; selectivity ratio [18]: 333
COc1ccc2nc3cc(Cl)ccc3c(Nc3cc(CN4CCCC4)c(O)c(CN4CCCC4)c3)c2n1 [PYRONARIDINE]	–	–	–	–	–	–	–	–	2700	–	–
